Source: ChEMBL document CHEMBL1649139, “A novel gene, erm(41), confers inducible macrolide resistance to clinical isolates of Mycobacterium abscessus but is absent from Mycobacterium chelonae” (2009)

What was measured:
Format in all cases: functional
[1] = test system: Mycobacteroides abscessus; experiment: Antimicrobial activity against Mycobacterium abscessus isolate MC1448 at day 9 preincubated with 0.1 ug/ml erythromycin for 3 days by broth microdilution method
Method in brief: (§1)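 Clarithromycin MIC by broth microdilution following CLSI guidelines. Before testing, organisms were preincubated for 3 days in medium alone or in clarithromycin or erythromycin (0.01–1 μg/ml), long enough for at least two generations judged by turbidity increase. MICs were read on day 3 and again on extended incubation out to day 14.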

[2] = test system: Mycobacteroides abscessus; experiment: Antimicrobial activity against Mycobacterium abscessus isolate MC1448 at day 14 preincubated with 0.1 ug/ml erythromycin for 3 days by broth microdilution method
Method in brief: (§2)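 Clarithromycin MIC by CLSI-conforming broth microdilution. Before testing, cultures were preincubated for 3 days, either in medium alone or in clarithromycin or erythromycin (tested range 0.01–1 μg/ml). Preincubation ran for at least two generations, judged by turbidity increase. Plates were read on day 3 and on extended incubation at days 5 to 14.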

[3] = test system: Mycobacteroides abscessus; experiment: Antimicrobial activity against Mycobacterium abscessus isolate MC1448 at day 5 preincubated with 0.1 ug/ml for 3 days by broth microdilution method; method in brief: as §1
[4] = test system: Mycobacteroides abscessus; experiment: Antimicrobial activity against Mycobacterium abscessus isolate MC879-2 at day 9 preincubated with 0.1 ug/ml for 3 days by broth microdilution method
[5] = test system: Mycobacteroides abscessus; experiment: Antimicrobial activity against Mycobacterium abscessus isolate MC1448 at day 14 preincubated with 0.1 ug/ml for 3 days by broth microdilution method; method in brief: as §2
[6] = test system: Mycobacteroides abscessus; experiment: Antimicrobial activity against Mycobacterium abscessus isolate MC879 on day 4 by broth microdilution method; conditions: isolate MC879, 96 h
[7] = test system: Mycolicibacterium smegmatis; experiment: Antimicrobial activity against Mycobacterium smegmatis transformed with erm allele Mycobacterium abscessus isolate MC958 by broth microdilution method
[8] = test system: Mycolicibacterium smegmatis; experiment: Antimicrobial activity against Mycobacterium smegmatis transformed with erm allele Mycobacterium abscessus isolate MC720 by broth microdilution method
[9] = test system: Mycolicibacterium smegmatis; experiment: Antimicrobial activity against Mycobacterium smegmatis transformed with erm allele Mycobacterium abscessus isolate MC879 preincubated with 2 ug/ml erythromycin for 20 to 24 hrs by broth microdilution method
[10] = test system: Mycolicibacterium smegmatis; experiment: Antimicrobial activity against Mycobacterium smegmatis transformed with erm allele Mycobacterium abscessus isolate MC1082 preincubated with 2 ug/ml erythromycin for 20 to 24 hrs by broth microdilution method
[11] = test system: Mycobacteroides abscessus; experiment: Antimicrobial activity against Mycobacterium abscessus isolate MC720 at day 3 by broth microdilution method; conditions: isolate MC720, 72 h; method in brief: as §1
[12] = test system: Mycobacteroides abscessus; experiment: Antimicrobial activity against Mycobacterium abscessus isolate MC723 at day 5 by broth microdilution method; conditions: isolate MC723, 120 h; method in brief: as §1
[13] = test system: Mycobacteroides abscessus; experiment: Antimicrobial activity against Mycobacterium abscessus isolate MC724 at day 5 by broth microdilution method; conditions: isolate MC724, 120 h
Method in brief: (§3)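 Clarithromycin MIC by broth microdilution following CLSI guidelines. Organisms were preincubated […], for 3 days before the assay. This allowed at least two generations, judged by the rise in turbidity. The MIC was read at the stated day, with incubation extended from day 3 to as long as 14 days.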

[14] = test system: Mycobacteroides abscessus; experiment: Antimicrobial activity against Mycobacterium abscessus isolate MC719 at day 7 by broth microdilution method; conditions: isolate MC719, 168 h
Method in brief: (§4)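 Clinical M. abscessus isolates were preincubated for 3 days, either in medium alone or in clarithromycin or erythromycin at 0.01 to 1 μg/ml, allowing at least two generations of growth judged by turbidity. The clarithromycin MIC was then determined by CLSI-conforming broth microdilution, with plates read on day 3 and on extended incubation (days 5 to 14).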

[15] = test system: Mycobacteroides abscessus; experiment: Antimicrobial activity against Mycobacterium abscessus isolate MC724 at day 7 by broth microdilution method; conditions: isolate MC724, 168 h; method in brief: as §4
[16] = test system: Mycobacteroides abscessus; experiment: Antimicrobial activity against Mycobacterium abscessus isolate MC724 at day 9 by broth microdilution method; conditions: isolate MC724, 216 h; method in brief: as §3
[17] = test system: Mycobacteroides abscessus; experiment: Antimicrobial activity against Mycobacterium abscessus isolate MC724 at day 3 preincubated with 0.1 ug/ml erythromycin for 3 days by broth microdilution method
Method in brief: (§5)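 To test inducible resistance, cultures were preincubated for 3 days in clarithromycin or erythromycin, within 0.01–1 μg/ml. The period was set so cultures passed at least two generations, judged by turbidity increase. Clarithromycin MIC was then determined by CLSI-conforming broth microdilution and read on the stated day, from day 3 up to 14.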

[18] = test system: Mycobacteroides abscessus; experiment: Antimicrobial activity against Mycobacterium abscessus isolate MC1082 at day 3 by broth microdilution method; conditions: isolate MC1082, 72 h; method in brief: as §2
[19] = test system: Mycobacteroides abscessus; experiment: Antimicrobial activity against Mycobacterium abscessus isolate MC1028 at day 7 by broth microdilution method; conditions: isolate MC1028, 168 h; method in brief: as §2
[20] = test system: Mycobacteroides abscessus; experiment: Antimicrobial activity against Mycobacterium abscessus isolate MAB30 at day 9 by broth microdilution method; conditions: isolate MAB30, 216 h; method in brief: as §2
[21] = test system: Mycobacteroides abscessus; experiment: Antimicrobial activity against Mycobacterium abscessus isolate MC1082 at day 9 by broth microdilution method; conditions: isolate MC1082, 216 h; method in brief: as §2
[22] = test system: Mycobacteroides abscessus; experiment: Antimicrobial activity against Mycobacterium abscessus isolate MC1082 at day 5 preincubated with 0.1 ug/ml erythromycin for 3 days by broth microdilution method; method in brief: as §2
[23] = test system: Mycobacteroides abscessus; experiment: Antimicrobial activity against Mycobacterium abscessus isolate MC1082 at day 7 preincubated with 0.1 ug/ml erythromycin for 3 days by broth microdilution method; method in brief: as §2
[24] = test system: Mycobacteroides abscessus; experiment: Antimicrobial activity against Mycobacterium abscessus isolate MC1028 at day 9 preincubated with 0.1 ug/ml erythromycin for 3 days by broth microdilution method; method in brief: as §2
[25] = test system: Mycobacteroides abscessus; experiment: Antimicrobial activity against Mycobacterium abscessus isolate MC723 at day 5 preincubated with 0.1 ug/ml erythromycin for 3 days by broth microdilution method; method in brief: as §4
[26] = test system: Mycobacteroides abscessus; experiment: Antimicrobial activity against Mycobacterium abscessus isolate MC719 at day 7 preincubated with 0.1 ug/ml erythromycin for 3 days by broth microdilution method; method in brief: as §1
[27] = test system: Mycobacteroides abscessus; experiment: Antimicrobial activity against Mycobacterium abscessus isolate MC879 at day 9 preincubated with 0.1 ug/ml erythromycin for 3 days by broth microdilution method; method in brief: as §5
[28] = test system: Mycobacteroides abscessus; experiment: Antimicrobial activity against Mycobacterium abscessus isolate MC1448 at day 9 by broth microdilution method; conditions: isolate MC1448, 216 h; method in brief: as §1
[29] = test system: Mycobacteroides abscessus; experiment: Antimicrobial activity against Mycobacterium abscessus isolate MC1448 at day 14 by broth microdilution method; conditions: isolate MC1448, 336 h; method in brief: as §2
[30] = test system: Mycobacteroides abscessus; experiment: Antimicrobial activity against Mycobacterium abscessus isolate MC719 at day 14 preincubated with 0.1 ug/ml erythromycin for 3 days by broth microdilution method; method in brief: as §1
[31] = test system: Mycobacteroides abscessus; experiment: Antimicrobial activity against Mycobacterium abscessus isolate MC724 at day 3 preincubated with 0.1 ug/ml for 3 days by broth microdilution method; method in brief: as §5
[32] = test system: Mycobacteroides abscessus; experiment: Antimicrobial activity against Mycobacterium abscessus isolate MC958 at day 5 preincubated with 0.1 ug/ml for 3 days by broth microdilution method; method in brief: as §4
[33] = test system: Mycobacteroides abscessus; experiment: Antimicrobial activity against Mycobacterium abscessus isolate MC724 at day 7 preincubated with 0.1 ug/ml for 3 days by broth microdilution method; method in brief: as §5
[34] = test system: Mycobacteroides abscessus; experiment: Antimicrobial activity against Mycobacterium abscessus isolate MC720 at day 9 preincubated with 0.1 ug/ml for 3 days by broth microdilution method; method in brief: as §1
[35] = test system: Mycobacteroides abscessus; experiment: Antimicrobial activity against Mycobacterium abscessus isolate MC720 at day 14 preincubated with 0.1 ug/ml for 3 days by broth microdilution method; method in brief: as §1
[36] = test system: Mycobacteroides abscessus; experiment: Antimicrobial activity against Mycobacterium abscessus isolate MC724 at day 14 preincubated with 0.1 ug/ml for 3 days by broth microdilution method; method in brief: as §1

Measured: MIC

CC[C@H]1OC(=O)[C@H](C)[C@@H](O[C@H]2C[C@@](C)(OC)[C@@H](O)[C@H](C)O2)[C@H](C)[C@@H](O[C@@H]2O[C@H](C)C[C@H](N(C)C)[C@H]2O)[C@](C)(OC)C[C@@H](C)C(=O)[C@H](C)[C@@H](O)[C@]1(C)O [CLARITHROMYCIN]
16 µg/mL: [9]
8 µg/mL: [14] | [15]
4 µg/mL: [25] | [32]
1 µg/mL: [12] | [13]
≤ 0.5 µg/mL: [10] | [11] | [17] | [18] | [19] | [20] | [21] | [22] | [23] | [24] | [31]
> 32 µg/mL: [1] | [2] | [3] | [4] | [5] | [16] | [26] | [27] | [28] | [29] | [30] | [33] | [34] | [35] | [36]
≤ 2 µg/mL: [6]
2 µg/mL: [7] | [8]
